In brackets after ≈: the same amount, converted by molar mass.
What was measured:
Trypanosoma cruzi = test: WHO-TDR: Chagas disease; format: functional, organism-based, Homo sapiens; conditions: MRC5
Method in brief: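 Each IC50 reflects antiparasitic potency against intracellular amastigotes of Trypanosoma cruzi Tulahuen CL2 beta-galactosidase strain. These were cultured in MRC-5SV2 human lung fibroblasts and exposed to a 10,000-compound diverse Life Chemicals library screened according to published standard procedures with a reference drug as positive control.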

[1] = WHO-TDR: Cytotoxicity; format: toxicity, cell-based; conditions: human, MRC5 cells
Brugia malayi = test: WHO-TDR: Lymphatic Filariasis; format: functional; set-up: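 tested at 10 µM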
Method in brief: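 The screening set was a 10,000-compound diverse library from Life Chemicals, filtered for drug-likeness and for reactive groups. It was run against Brugia malayi microfilariae as whole organisms, using previously published standard procedures. Reference drugs acted as positive controls, and activity is reported both as percent inhibition and as IC50.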

Plasmodium falciparum K1 = test: WHO-TDR: Malaria; format: functional, organism-based, Homo sapiens; conditions: Erythrocyte
Method in brief: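 This whole-organism screen covered 10,000 drug-likeness-filtered and reactive-group-filtered compounds from Life Chemicals. The target was the Plasmodium falciparum K1 strain in human red blood cells, and the readout was antiplasmodial IC50.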

Onchocerca ochengi = test: WHO-TDR: Onchocerciasis; format: functional; set-up: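 at 12.5 µM on microfilariae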
Method in brief: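 Percent inhibition and IC50 describe activity against microfilariae of Onchocerca ochengi or Onchocerca lienalis, used as animal-pathogen substitutes for the human parasite. The compounds tested made up a 10,000-member diverse library from Life Chemicals.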

[2] = test system: Trypanosoma brucei brucei; test: WHO-TDR: Human African Trypanosomiasis (HAT); format: functional, organism-based; conditions: Squib-427
Method in brief: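 Screening used a 10,000-compound diverse library supplied by Life Chemicals and filtered for drug-likeness and reactive groups. Whole bloodstream-form parasites of Trypanosoma brucei Squib 427 strain were assayed according to previously published standard procedures, with reference drugs as positive controls. The reported measure is IC50, reflecting antiparasitic potency.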

Schistosoma mansoni = test: WHO-TDR: Schistosomiasis; format: functional; set-up: concentration or dose not given beside the values
Method in brief: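 Percent inhibition and IC50 describe activity against whole Schistosoma mansoni worms of the Puerto Rican strain, tested as larvae and/or adults. The compounds screened were a diverse set of 10,000 from Life Chemicals, filtered for drug-likeness and reactive groups. Testing followed previously published standard procedures, with a reference drug as positive control.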

Leishmania infantum = test: WHO-TDR: Leishmaniasis; format: functional, organism-based, Mus musculus; conditions: Macrophage
Method in brief: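 The screened collection came from Life Chemicals: 10,000 diverse compounds selected after filtering for drug-likeness and reactive groups. Each was tested in a whole-organism assay against Leishmania infantum MHOM/MA(BE)/67 amastigotes inside murine peritoneal macrophages, using previously published standard procedures and a reference drug as positive control. Results are IC50 values for antiparasitic potency.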

Row | SMILES | IC50 (Trypanosoma cruzi) [µg/mL] | IC50 [1] [µg/mL] | % Inhibition (Brugia malayi) [%] | IC50 (Plasmodium falciparum K1) [µg/mL] | % Inhibition (Onchocerca ochengi) [%] | IC50 [2] [µg/mL] | % Inhibition (Schistosoma mansoni) [%] | IC50 (Leishmania infantum) [µg/mL]
1 | O=C(COc1ccc(Cl)cc1)NCCCn1nc(-c2ccc(F)cc2)ccc1=O | > 12.5 | > 12.5 | 0 | > 12.5 | 100 | > 12.5 | 16.7 | > 12.5
2 | COc1cccc(OCC(=O)N2CCN(c3nccn3-c3cccc(Cl)c3)CC2)c1 | 9.15 (≈ 21.4 µM) | > 13.9 | 0 | 12.2 (≈ 28.5 µM) | 0 | 4.61 (≈ 10.8 µM) | 0 | 0.45 (≈ 1.05 µM)
3 | O=C(NCCNC(=O)c1cccc(Cl)c1)c1ccc(NC(=O)c2ccc(F)cc2)cc1 | > 13.2 | > 13.2 | 0 | > 13.2 | 0 | > 13.2 | 0 | 0.427 (≈ 0.971 µM)
4 | O=C(NCCNc1ccc(Nc2ccccn2)nn1)Nc1ccc(F)cc1 | > 11 | > 11 | 0 | > 11 | 100 | 3.66 (≈ 9.95 µM) | 0 | > 11
5 | O=C(CN1CCN(c2nccn2-c2cccc(Cl)c2)CC1)Nc1ccc(F)cc1F | 4.67 (≈ 10.8 µM) | > 15.1 | 0 | 12.6 (≈ 29.2 µM) | 100 | 4.79 (≈ 11.1 µM) | 0 | 4.9 (≈ 11.4 µM)
6 | COc1cccc(-c2cc(CC(=O)Nc3nc(C)cs3)no2)c1 | > 9.88 | > 9.88 | 0 | 4.59 (≈ 13.9 µM) | 100 | > 9.88 | 0 | > 9.88
7 | CC(C)(C)n1ncc2c(=O)n(CCC(=O)NCc3ccccc3Cl)cnc21 | > 11.6 | > 11.6 | 20 | > 11.6 | 0 | > 11.6 | 100 | > 11.6
8 | Cc1ccc(NC(=O)CN2CCN(c3nccn3-c3ccccc3F)CC2)cc1 | 11.2 (≈ 28.6 µM) | > 11.8 | 0 | 6.19 (≈ 15.7 µM) | 100 | 5.48 (≈ 13.9 µM) | 0 | > 11.8
9 | COc1cccc(NC(=O)NCCNc2ccc(Nc3cccc(C)n3)nn2)c1 | > 11.8 | > 11.8 | 0 | 4.98 (≈ 12.6 µM) | 100 | 4.13 (≈ 10.5 µM) | 0 | > 11.8
10 | O=C(CCCn1nc(-c2ccc(F)cc2)ccc1=O)Nc1ccc(C(F)(F)F)cc1 | > 12.6 | > 12.6 | 0 | > 12.6 | 100 | > 12.6 | 0 | > 12.6
11 | O=C(c1cccs1)N(CCCn1ccnc1)c1nc2c(F)cc(F)cc2s1 | 4.01 (≈ 9.91 µM) | 8.75 (≈ 21.6 µM) | 0 | 0.793 (≈ 1.96 µM) | 100 | 4.23 (≈ 10.5 µM) | 0 | > 13.2
12 | CCOc1cccc2sc(N(CCCn3ccnc3)C(=O)c3cccs3)nc12 | 4.08 (≈ 9.88 µM) | 5.87 (≈ 14.2 µM) | 0 | 0.573 (≈ 1.39 µM) | 100 | 4.31 (≈ 10.4 µM) | 0 | > 13.5
13 | COc1cc(OC)cc(C(=O)N2CCN(c3nccn3-c3cccc(Cl)c3)CC2)c1 | 4.18 (≈ 9.78 µM) | > 13.9 | 0 | 6.13 (≈ 14.4 µM) | 100 | 4.5 (≈ 10.5 µM) | 0 | 4.5 (≈ 10.5 µM)
14 | CS(=O)(=O)c1ccc2nc(N(Cc3cccnc3)C(=O)c3cccc(Oc4ccccc4)c3)sc2c1 | 0.275 (≈ 0.533 µM) | > 15.5 | 0 | 4.49 (≈ 8.71 µM) | 0 | > 15.5 | 0 | > 15.5
15 | CS(=O)(=O)N1CCCCC1C(=O)Nc1nc2c(Cl)c(Cl)ccc2s1 (stereo not given) | > 12.2 | > 12.2 | 0 | > 12.2 | 100 | > 12.2 | 0 | > 12.2
16 | CCn1ccnc1N1CCN(CC(=O)NCc2ccc(C)cc2)CC1 | > 12.4 | > 12.4 | 0 | > 12.4 | 0 | > 12.4 | 0 | 0.402 (≈ 1.18 µM)
17 | O=C(c1ccc(Cl)cc1Cl)N1CCN(c2ccc(Nc3cccnc3)nn2)CC1 | 3.7 (≈ 8.63 µM) | > 12.9 | 0 | 7.24 (≈ 16.9 µM) | 100 | > 12.9 | 0 | > 12.9
18 | O=C(CCn1cnc2c(cnn2-c2ccccc2)c1=O)Nc1nccs1 | > 11 | > 11 | 20 | > 11 | 0 | > 11 | 100 | 3.56 (≈ 9.71 µM)
19 | COc1ccc(OC)c(Nc2c(C#N)cnc3ccc(Cl)cc23)c1 | 3.08 (≈ 9.07 µM) | 1.08 (≈ 3.18 µM) | 20 | > 11.3 | 0 | > 11.3 | 0 | 0.365 (≈ 1.07 µM)
20 | O=C(Cc1csc(SCC(=O)c2ccccc2)n1)NCCC1=CCCCC1 | 3.65 (≈ 9.11 µM) | > 12 | 0 | > 12 | 100 | 5.07 (≈ 12.6 µM) | 33.3 | > 12
21 | COc1cccc(C(=O)N2CCN(c3ccc(-c4ccccn4)nn3)CC2)c1OC | 0.421 (≈ 1.04 µM) | 5.68 (≈ 14 µM) | 33.33 | 0.548 (≈ 1.35 µM) | 100 | 3.85 (≈ 9.49 µM) | 33.3 | 1.81 (≈ 4.46 µM)
22 | O=C(NCCc1ccc(Cl)cc1)c1csc(NS(=O)(=O)c2ccccc2)n1 | > 12.7 | > 12.7 | 20 | > 12.7 | 100 | > 12.7 | 0 | > 12.7
23 | O=C(c1ccc2c(c1)OCCO2)N(CCCn1ccnc1)c1nc2c(F)cccc2s1 | 3.6 (≈ 8.22 µM) | 6.23 (≈ 14.2 µM) | 0 | 1.35 (≈ 3.08 µM) | 100 | 4.56 (≈ 10.4 µM) | 0 | > 14.2
24 | Cc1ccc(S(=O)(=O)N(C)CC(O)COc2c(C)cc(C)cc2C)cc1 (stereo not given) | 3.81 (≈ 10.1 µM) | > 11.3 | 0 | > 11.3 | 100 | 9.55 (≈ 25.3 µM) | 0 | > 11.3
25 | O=C(C1CCCC1)N1CCN(c2ccc(-c3ccccn3)nn2)CC1 | 1.19 (≈ 3.52 µM) | 4.9 (≈ 14.5 µM) | 33.33 | 4.13 (≈ 12.3 µM) | 0 | 3.2 (≈ 9.49 µM) | 41.7 | 0.328 (≈ 0.972 µM)
26 | COc1cccc(NC(=O)NCCNc2ccc(Nc3cc(C)ccn3)nn2)c1 | > 11.8 | > 11.8 | 25 | 9.93 (≈ 25.2 µM) | 100 | 3.82 (≈ 9.71 µM) | 0 | > 11.8
27 | CCc1nnc(NS(=O)(=O)c2ccc(NC(=O)c3ccc(S(=O)(=O)N4CCCCC4C)cc3)cc2)s1 (stereo not given) | > 16.5 | > 16.5 | 0 | 13.4 (≈ 24.4 µM) | 100 | 5.34 (≈ 9.71 µM) | 0 | > 16.5
28 | CS(=O)(=O)N1CCCCC1C(=O)Nc1nc(-c2ccc(F)cc2)cs1 (stereo not given) | 3.82 (≈ 9.95 µM) | > 11.5 | 0 | > 11.5 | 100 | 5.4 (≈ 14.1 µM) | 0 | > 11.5
29 | CC(=O)c1sc(NC(=O)C2CCCCN2S(C)(=O)=O)nc1-c1ccccc1 (stereo not given) | 4.06 (≈ 9.97 µM) | > 12.2 | 0 | > 12.2 | 100 | 3.12 (≈ 7.67 µM) | 0 | > 12.2
30 | O=C(CSc1ncc(CO)n1Cc1ccc(Cl)cc1)NCc1ccccc1Cl | 4.39 (≈ 10.1 µM) | > 13.1 | 25 | > 13.1 | 100 | 4.84 (≈ 11.1 µM) | 0 | > 13.1
